Experimental data reported in ChEMBL document CHEMBL4819096, “Antibacterial activity of noscapine analogs” (Bioorg Med Chem Lett, 2021).
Values after ≈ are worked out from the molar mass of the structure shown. Active and inactive are the calls of the source. No cut-off for these calls is given here.

Columns and labels:
[1] = tested on: Hafnia alvei; assay: Antibacterial activity against Ampicillin resistant Hafnia alvei O31 assessed as inhibition of bacterial growth measured after 16 to 20 hrs by two-fold serial microbroth dilution method; type: functional, organism-based; conditions: time 16-20 hrs
Procedure, shortened: (§1)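 Broth microdilution MIC in LB and M9 medium. Inoculum adjusted to about 5 × 10⁵ cells/ml. Compound serially diluted twofold. Plates covered and incubated at 37 °C with shaking. OD600 read; MIC taken as the lowest concentration giving no growth after 16–20 h.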

[2] = tested on: Bacillus subtilis; assay: Antibacterial activity against Bacillus subtilis 3HM assessed as inhibition of bacterial growth measured after 16 to 20 hrs by two-fold serial microbroth dilution method; type: functional, organism-based; conditions: time 16-20 hrs
Procedure, shortened: (§2)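 Broth microdilution in LB and M9 medium. Inoculum adjusted to about 5 × 10⁵ cells/ml. Compound diluted twofold serially in microplate wells, then plates covered and incubated at 37 °C with shaking. Growth read as OD600. MIC taken as the lowest concentration giving no growth after 16–20 h.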

[3] = tested on: Enterobacter cloacae; assay: Antibacterial activity against ampicillin/cefotaxime/tetracycline/ceftriaxone-resistant Enterobacter cloacae O3 assessed as inhibition of bacterial growth measured after 16 to 20 hrs by two-fold serial microbroth dilution method; type: functional, organism-based; conditions: time 16-20 hrs; procedure, shortened: as §1
[4] = tested on: Escherichia coli; assay: Antibacterial activity against Escherichia coli ATCC25922 assessed as inhibition of bacterial growth measured after 16 to 20 hrs by two-fold serial microbroth dilution method; type: functional, organism-based; conditions: ATCC 25922, time 16-20 hrs; procedure, shortened: as §2
[5] = tested on: Pseudomonas aeruginosa; assay: Antibacterial activity against ampicillin/cefotaxime-resistant Pseudomonas aeruginosa ATCC 27853 assessed as inhibition of bacterial growth measured after 16 to 20 hrs by two-fold serial microbroth dilution method; type: functional, organism-based; conditions: time 16-20 hrs; procedure, shortened: as §1
[6] = tested on: Aeromonas; assay: Antibacterial activity against Aeromonas sp. O9 assessed as inhibition of bacterial growth measured after 16 to 20 hrs by two-fold serial microbroth dilution method; type: functional, organism-based; conditions: time 16-20 hrs; procedure, shortened: as §2
[7] = tested on: Klebsiella pneumoniae; assay: Antibacterial activity against ampicillin/fosfomycin-resistant Klebsiella pneumonia 181210171-2 assessed as inhibition of bacterial growth measured after 16 to 20 hrs by two-fold serial microbroth dilution method; type: functional, organism-based; conditions: time 16-20 hrs; procedure, shortened: as §1
[8] = tested on: Candida albicans; assay: Antibacterial activity against ampicillin/cefotaxime/tetracycline/ceftriaxone/fosfomycin-resistant Candida albicans 181210169-1 assessed as inhibition of fungal growth measured after 16 to 20 hrs by two-fold serial microbroth dilution method; type: functional, organism-based; conditions: time 16-20 hrs; procedure, shortened: as §1
[9] = Cytotoxicity against human HEK293 cells assessed as reduction in cell viability measured after 28 hrs by PrestoBlue reagent based fluorescence analysis
Procedure, shortened: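 HEK293 cells seeded at 25*10³ per well in DMEM with 10% FBS, 2 mM L-Glu and 50 µg/ml gentamicin. Cells held 24 h at 37 °C, 5% CO2 before compound was added (final DMSO 0.1%), then incubated 28 h. Viability read by PrestoBlue fluorescence at 590 nm, expressed relative to 0.1% DMSO control (100%). CC50 derived by curve fitting.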

[10] = tested on: Klebsiella oxytoca; assay: Antibacterial activity against Klebsiella oxytoca R48 assessed as inhibition of bacterial growth measured after 16 to 20 hrs by two-fold serial microbroth dilution method; type: functional, organism-based; conditions: time 16-20 hrs; procedure, shortened: as §2
[11] = tested on: Proteus sp.; assay: Antibacterial activity against ampicillin/cefotaxime/tetracycline/ceftriaxone/fosfomycin-resistant Proteus sp. O14 assessed as inhibition of bacterial growth measured after 16 to 20 hrs by two-fold serial microbroth dilution method; type: functional, organism-based; conditions: time 16-20 hrs; procedure, shortened: as §1
[12] = tested on: Escherichia coli; assay: Antibacterial activity against Escherichia coli assessed as inhibition of bacterial growth measured after 16 to 20 hrs by two-fold serial microbroth dilution method; type: functional; conditions: time 16-20 hrs; procedure, shortened: as §2
[13] = tested on: Citrobacter koseri; assay: Antibacterial activity against Citrobacter koseri R38 assessed as inhibition of bacterial growth measured after 16 to 20 hrs by two-fold serial microbroth dilution method; type: functional, organism-based; conditions: time 16-20 hrs; procedure, shortened: as §2
[14] = tested on: HEK293; assay: Induction of cell cycle arrest in human HEK293 cells assessed as increase in accumulation of apoptotic cells at sub G1 phase at 71 uM measured after 48 hrs by propidium iodide staining based flow cytometry; conditions: hek293, 48 h
Procedure, shortened: (§3)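 Cell-cycle profiling of HEK293 cells treated with compound or vehicle (0.1% DMSO). Cells harvested (400 × g, 5 min) and fixed in ice-cold 70% ethanol for 24 h at −20 °C. Washed in PBS, treated with RNase A (0.5 mg/ml, 5 min, room temperature), then stained with propidium iodide (50 µg/ml, 30 min). DNA content read by flow cytometry on a linear scale. At least duplicate; mean ± S.E.M.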

[15] = tested on: Proteus vulgaris; assay: Antibacterial activity against Proteus vulgaris O41 assessed as inhibition of bacterial growth measured after 16 to 20 hrs by two-fold serial microbroth dilution method; type: functional, organism-based; conditions: time 16-20 hrs; procedure, shortened: as §2
[16] = tested on: HEK293; assay: Induction of cell cycle arrest in human HEK293 cells assessed as increase in accumulation of cells at S phase at 71 uM after 24 hrs by propidium iodide staining based flow cytometry; conditions: hek293, 24 h; procedure, shortened: as §3
[17] = tested on: Escherichia coli; assay: Antibacterial activity against ampicillin/cefotaxime/tetracycline/ceftriaxone-resistant Escherichia coli mx7 assessed as inhibition of bacterial growth measured after 16 to 20 hrs by two-fold serial microbroth dilution method; type: functional, organism-based; conditions: time 16-20 hrs; procedure, shortened: as §1
[18] = Selectivity index, ratio of CC50 for human HEK293 cells to MIC for antibacterial activity against Escherichia coli; type: toxicity; conditions: read-out: Selectivity Index
[19] = tested on: Pseudomonas aeruginosa; assay: Antibacterial activity against Pseudomonas aeruginosa R42 assessed as inhibition of bacterial growth measured after 16 to 20 hrs by two-fold serial microbroth dilution method; type: functional, organism-based; conditions: time 16-20 hrs; procedure, shortened: as §2
[20] = tested on: Morganella morganii; assay: Antibacterial activity against Morganella morganii R36 assessed as inhibition of bacterial growth measured after 16 to 20 hrs by two-fold serial microbroth dilution method; type: functional, organism-based; conditions: time 16-20 hrs; procedure, shortened: as §2
[21] = tested on: Enterobacter; assay: Antibacterial activity against Enterobacter sp. O54 assessed as inhibition of bacterial growth measured after 16 to 20 hrs by two-fold serial microbroth dilution method; type: functional, organism-based; conditions: time 16-20 hrs; procedure, shortened: as §2
[22] = tested on: Staphylococcus aureus; assay: Antibacterial activity against Fosfomycin resistant Staphylococcus aureus ATCC USA 206 assessed as inhibition of bacterial growth measured after 16 to 20 hrs by two-fold serial microbroth dilution method; type: functional, organism-based; conditions: time 16-20 hrs; procedure, shortened: as §1
[23] = tested on: Klebsiella aerogenes; assay: Antibacterial activity against Enterobacter aerogenes R41 assessed as inhibition of bacterial growth measured after 16 to 20 hrs by two-fold serial microbroth dilution method; type: functional, organism-based; conditions: time 16-20 hrs; procedure, shortened: as §2

SMILES: CCn1c(O)c(C(=O)CC2c3c(cc4c(c3OC)OCO4)CCN2C)c(=O)n(CC)c1=S (stereo not drawn)
- Activity [1]: inactive
- Activity [2]: Active
- Activity [3]: inactive
- Activity [4]: inactive
- Activity [5]: inactive
- Activity [6]: inactive
- Activity [7]: inactive
- Activity [8]: inactive
- CC50 at 28 h [9]: 71 µM
- Activity [10]: inactive
- Activity [11]: inactive
- MIC [12]: 13.5 µM (≈ 6.23 µg/mL)
- Activity [13]: inactive
- Activity [14]: Toxic
- Activity [15]: inactive
- Activity [16]: Toxic
- Activity [17]: inactive
- selectivity ratio [18]: 5.5
- Activity [19]: inactive
- Activity [20]: inactive
- Activity [21]: inactive
- Activity [22]: Active
- Activity [23]: inactive
